Measured values gathered from unrelated publications.
Compare with care: the assays were run in different laboratories.
Sample: plasma

SMILES	species	route	dose	notes	Tmax [h]
Cc1cn([C@H]2C[C@H](N=[N+]=[N-])[C@@H](CO)O2)c(=O)[nH]c1=O	human	oral	600 mg	single dose, healthy volunteers	0.62
CC(=O)N(C)[C@H]1CCN(C(=O)c2cnc3c(c2)C[C@](C)(c2ccc(F)cc2)N3)C1	male human	oral	30 mg	multiple doses, once daily, steady state	0.75
COc1ccc(F)cc1C(=O)NCc1ccc(-c2nn([C@@H](C)C(F)(F)F)c(N)c2C(N)=O)cc1	male human	oral	200 mg	single dose	5
C[C@@H](Oc1ccc(S(C)(=O)=O)cc1C(=O)N1C[C@@H]2C[C@]2(c2cc(C(F)(F)F)on2)C1)C(F)(F)F	human	oral	10 mg	single dose, fasted	3.5
CC(C)n1cc(C#N)c2cc(-n3cc(C(=O)O)cn3)ccc21	human	oral	200 mg	single dose, fasted, healthy volunteers	4.01
N#Cc1cccc(-c2ccc3ncc(-c4cc(F)cc(F)c4)c(N4CCC(N)CC4)c3c2)c1O	male human	intravenous	50 µg		0.03
O=C(COc1ccc(Cl)cc1)NC12CC(c3nnc([C@H]4C[C@@H](OC(F)(F)F)C4)o3)(C1)C2	human	oral	260 mg	multiple doses, once daily, steady state, healthy volunteers	3
OC[C@H]1O[C@@H](c2cc(Cc3ccc(C4CC4)cc3)c(Cl)c3c2CCO3)[C@H](O)[C@@H](O)[C@@H]1O	human	oral	0.3 mg	single dose, fed, healthy volunteers	2
COc1ccc2c(c1)CN(C(=O)CCN1CCC(Cc3ccccc3)CC1)CC[S@@+]2[O-]	male human	intravenous	0.05 mg/kg	healthy volunteers	0
